pIC50, pKi: −log10 of the molar value. Converted amounts (≈) assume the structure as drawn. The source made the active and inactive calls. The rule behind the calls is not given here.
How the values were obtained:
[1] = system: HeLa; experiment: Cytotoxicity against human HeLa cells by MTT assay; type: cell-based
[2] = system: Staphylococcus aureus; experiment: Antibacterial activity against Staphylococcus aureus Smith by broth microdilution method; type: functional
[3] = system: Bacillus anthracis; experiment: Antibacterial activity against permeabilized polA-deficient Bacillus anthracis Sterne assessed as inhibition of DNA replication by cell based assay; type: functional, organism-based
In short: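 ATP-dependent DNA replication measured in permeabilized ΔpolA B. anthracis Sterne cells by a modified Brown et al. method, testing whether compounds block an intact replisome.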

[4] = system: Bacillus anthracis; experiment: Antibacterial activity against Bacillus anthracis Sterne by broth microdilution method; type: functional
[5] = target: T1, DnaC helicase (Staphylococcus aureus, UniProt Q9AQH7); experiment: Inhibition of Staphylococcus aureus Smith DNA helicase DnaC assessed as strand unwinding after 30 mins by FRET assay
T1 sequence (Q9AQH7 whole entry): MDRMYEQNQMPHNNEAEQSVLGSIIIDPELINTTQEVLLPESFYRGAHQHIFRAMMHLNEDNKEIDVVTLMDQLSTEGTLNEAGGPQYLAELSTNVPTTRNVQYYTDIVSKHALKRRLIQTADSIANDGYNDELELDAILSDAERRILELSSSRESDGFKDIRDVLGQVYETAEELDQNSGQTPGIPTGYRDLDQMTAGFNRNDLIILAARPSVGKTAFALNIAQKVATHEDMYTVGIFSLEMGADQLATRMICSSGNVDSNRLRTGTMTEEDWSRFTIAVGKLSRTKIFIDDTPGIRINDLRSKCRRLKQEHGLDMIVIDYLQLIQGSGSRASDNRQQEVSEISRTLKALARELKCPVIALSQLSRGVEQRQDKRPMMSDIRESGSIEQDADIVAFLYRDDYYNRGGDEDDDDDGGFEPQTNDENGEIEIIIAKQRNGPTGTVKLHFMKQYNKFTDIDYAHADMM

[6] = system: Bacillus subtilis; experiment: Inhibition of Bacillus subtilis class C DNA polymerase 3
In short: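 B. subtilis Pol IIIC polymerase assay in 96-well format on DNase-activated chromosomal DNA substrate, which needs no helicase function.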

[7] = system: Bacillus licheniformis; experiment: Antibacterial activity against Bacillus licheniformis ATCC 14580 by broth microdilution method; type: functional; conditions: DSM 13=ATCC 14580
[8] = system: Bacillus cereus; experiment: Antibacterial activity against Bacillus cereus ATCC 4342 by broth microdilution method; type: functional
[9] = system: Staphylococcus aureus; experiment: Antibacterial activity against methicillin-resistant Staphylococcus aureus isolate 1094 by broth microdilution method; type: functional
[10] = system: Bacillus subtilis; experiment: Inhibition of Bacillus subtilis DNA gyrase up to 50 uM by gel mobility assay
In short: (§1)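 B. subtilis DNA gyrase activity measured by a published gel mobility assay; compounds tested up to 50 μM.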

[11] = system: Priestia megaterium; experiment: Antibacterial activity against Bacillus megaterium ATCC 12872 by broth microdilution method; type: functional
[12] = system: Escherichia coli; experiment: Antibacterial activity against TolC deficient Escherichia coli 701 by broth microdilution method; type: functional
[13] = system: Geobacillus stearothermophilus; experiment: Antibacterial activity against Bacillus stearothermophilus ATCC 12980 by broth microdilution method; type: functional
[14] = system: Bacillus thuringiensis; experiment: Antibacterial activity against Bacillus thuringiensis ATCC 10792 by broth microdilution method; type: functional
[15] = system: Enterococcus faecalis; experiment: Antibacterial activity against vancomycin-resistant Enterococcus faecalis ATCC 51575 by broth microdilution method; type: functional
[16] = system: Escherichia coli; experiment: Antibacterial activity against Escherichia coli 700 expressing […] gene by broth microdilution method; type: functional
[17] = system: Staphylococcus aureus; experiment: Antibacterial activity against Staphylococcus aureus ATCC 25923 by broth microdilution method; type: functional
[18] = system: Bacillus subtilis; experiment: Antibacterial activity against Bacillus subtilis BD54 by broth microdilution method; type: functional
[19] = Selectivity ratio of IC50 for Staphylococcus aureus Smith DNA helicase DnaC to IC50 for Bacillus anthracis DNA helicase DnaB
[20] = system: Enterococcus faecalis; experiment: Antibacterial activity against Enterococcus faecalis ATCC 29212 by broth microdilution method; type: functional
[21] = Inhibition of Bacillus subtilis DNA gyrase by gel mobility assay; in short: as §1
[22] = system: Bacillus anthracis; experiment: Inhibition of Bacillus anthracis DNA helicase DnaB by competitive inhibition assay in presence of ATP
In short: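 Helicase FRET unwinding kinetics with B. anthracis enzyme, varying both ATP (0.625, 1.25, 2.5 mM and higher) and inhibitor concentrations; analysed by Dixon plot (1/V vs [I]).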

[23] = system: Bacillus anthracis; experiment: Antibacterial activity against Bacillus anthracis Sterne at 4 times MIC within 5.5 hrs; type: functional, organism-based
[24] = system: Bacillus anthracis; experiment: Inhibition of Bacillus anthracis DNA helicase DnaB by Lineweaver-Burke plot analysis in presence of DNA substrate
In short: (§2)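 FRET strand-unwinding assay with purified B. anthracis helicase, 6-FAM/BHQ1 annealed 60-mer duplex, pH 7.9 Tris, 2 mM MgCl2, 25 mM NaCl, 0.01% Triton X-100, 2.5 mM ATP, room temperature 30 min. Oligo substrate and inhibitor concentrations varied; Ki taken from a Dixon plot.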

[25] = system: Bacillus anthracis; experiment: Inhibition of single strand DNA-stimulated ATPase activity of Bacillus anthracis DNA helicase DnaB at 100 uM
In short: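 ssDNA-stimulated ATPase of B. anthracis helicase assayed with 100 μM inhibitor, 0.5 mM ATP and 200 pmole M13mp19 single-stranded DNA.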

[26] = Inhibition of Bacillus anthracis DNA helicase DnaB by Dixon plot analysis in presence of annealed oligonucleotide substrate; in short: as §2

| SMILES | CC50 [1] [µM] | MIC [2] [µM] | pIC50 [3] | MIC [4] [µM] | pIC50 [5] | Ratio IC50 [19] | other results |
| --- | --- | --- | --- | --- | --- | --- | --- |
| Oc1ccc(O)c(-c2ccc(-c3nnc(S)o3)o2)c1 | 66 | > 100 | < 4.00 | 25 (≈ 6.91 µg/mL) | < 4.00 | – | – |
| Cc1ccc(C)n1-c1ccc(C(=O)O)c(O)c1 | > 100 | 50 (≈ 11.6 µg/mL) | < 4.00 | 50 (≈ 11.6 µg/mL) | – | – | – |
| COc1cc(C(=O)Nc2nc3ccc(S(=O)(=O)N4CCOCC4)cc3s2)cc(OC)c1OC | 70 | > 100 | < 4.00 | > 100 | 4.82 | – | inhibition [6]: inactive |
| CCOc1ccccc1C(=O)Nc1nc2ccc(S(N)(=O)=O)cc2s1 | 10 | > 100 | < 4.00 | > 100 | 4.25 | – | inhibition [6]: inactive |
| Cc1c(CCC(=O)O)c(=O)oc2c(C)c(OCc3cccc4ccccc34)ccc12 | 6 | > 100 | 3.97 | 6 (≈ 2.41 µg/mL) | 4.19 | 2 | MIC [7]: 2.5 µg/mL (≈ 6.21 µM); MIC [8]: 2.5 µg/mL (≈ 6.21 µM); MIC [9]: 5 µg/mL (≈ 12.4 µM); inhibition [10]: inactive; MIC [11]: > 40 µg/mL; MIC [12]: > 40 µg/mL; MIC [13]: 5 µg/mL (≈ 12.4 µM); MIC [14]: 2.5 µg/mL (≈ 6.21 µM); MIC [15]: > 40 µg/mL; MIC [16]: > 40 µg/mL; MIC [17]: 2.5 µg/mL (≈ 6.21 µM); MIC [18]: 15.1 µg/mL (≈ 37.5 µM); MIC [20]: > 40 µg/mL |
| COc1cc(/C=C2\SC(=S)N(c3ccc([N+](=O)[O-])cc3)C2=O)cc(OC)c1O | 11 | > 100 | – | > 100 | 6.15 | – | – |
| Cn1c(SCc2cc(=O)oc3cc(O)c(O)cc23)nc2ccccc21 | 35 | 23 (≈ 8.15 µg/mL) | 4.00 | 55 (≈ 19.5 µg/mL) | 4.82 | 2 | – |
| CCC1(C)Cc2ccccc2-c2[nH]c3nnc(S)n3c(=O)c21 (stereo not given) | 80 | > 100 | 4.57 | 30 (≈ 9.37 µg/mL) | < 4.00 | – | – |
| CO[C@@H]1[C@@H](OC(=O)c2ccc(C)[nH]2)[C@@H](O)[C@@H](Oc2ccc3c(O)c(NC(=O)c4c[nH]c(C(=O)Nc5c(O)c6ccc(O[C@H]7OC(C)(C)[C@H](OC)[C@@H](OC(=O)c8ccc(C)[nH]8)[C@H]7O)c(C)c6oc5=O)c4C)c(=O)oc3c2C)OC1(C)C [COUMERMYCIN] | – | – | – | – | – | – | pIC50 [21]: > 6.00 |
| Cc1c(CCC(=O)O)c(=O)oc2c(C)c(OCc3ccc(Br)cc3F)ccc12 | > 100 | > 100 | 4.60 | 10 (≈ 4.49 µg/mL) | 3.74 | 2 | inhibition [22]: Active; MIC [7]: 2.8 µg/mL (≈ 6.23 µM); MIC [8]: 2.8 µg/mL (≈ 6.23 µM); MIC [9]: > 45 µg/mL; inhibition [10]: inactive; Activity [23]: Active; MIC [11]: > 45 µg/mL; MIC [12]: > 45 µg/mL; MIC [13]: 5.6 µg/mL (≈ 12.5 µM); inhibition [24]: Active; MIC [14]: 2.8 µg/mL (≈ 6.23 µM); inhibition [25]: 16%; MIC [15]: > 45 µg/mL; pKi [26]: 5.10; MIC [16]: > 45 µg/mL; MIC [17]: 11.2 µg/mL (≈ 24.9 µM); MIC [18]: 4.2 µg/mL (≈ 9.35 µM); MIC [20]: > 45 µg/mL |
